Experimental data published in paper PMC9306620 (Clinical Pharmacology in Drug Development, 2022).
Where “and” joins values, the source holds several entries; their conditions need not be identical. Equal entries are not always repeated. Where two headings read alike, the source gives them in different places.

Tests used:
[1] = drug interaction studies; cited from earlier work
[2] = cited from earlier work
[3] = system: HIV-1 subtypes; conditions: in vitro; cited from earlier work
[4] = type: in vivo, healthy participants; conditions: 200 mg, moderate-fat meal; for AUC(0-t) / AUC(0-inf) / Cmax: human, plasma, oral, geometric LS mean, part 1, analysis of variance, n = 18; for AUC(0-t): AUC0-t; for AUC(0-inf): AUC0-∞
Summary of the method: (§1)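 Randomized, open-label, single-dose crossover in healthy adults aged 18–55, with periods separated by a ≥7-day washout. Each oral 200 mg dose was given as two 100-mg units. Plasma was sampled 40 min predose and 1–96 h postdose and assayed by UHPLC-MS/MS. Noncompartmental parameters used actual sampling times. ln-AUC0-t, AUC0-∞ and Cmax were analysed by linear mixed-effects model (treatment, period, sequence fixed; participant random) with 90% CIs.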

[5] = Part 1: safety and tolerability; type: in vivo, healthy participants; conditions: N = 18
Summary of the method: (§2)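 Safety followed a single oral 200 mg dose given as two 100-mg capsules or tablets. Adverse events, clinical laboratory tests, vital signs, 12-lead ECG and physical examination were monitored. The safety population was all participants receiving ≥1 dose, summarized descriptively by treatment. AEs occurring later than last treatment + 5 days were not counted. The investigator assessed each AE for drug relatedness.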

[6] = system: HIV-1; conditions: 200-mg dose, treatment-naive adults with HIV-1, phase IIa; cited from earlier work
[7] = system: uridine diphosphate glucuronosyltransferase 1A1; conditions: in vitro; cited from earlier work
[8] = system: organic anion-transporting polypeptide 1B3; conditions: in vitro; cited from earlier work
[9] = Part 2: safety and tolerability; type: in vivo, healthy participants; conditions: for Adverse events: abdominal distention (drug related) / Adverse events: anxiety / Adverse events: any event / Adverse events: diarrhea (drug related) / Adverse events: dysmenorrhea / Adverse events: eye irritation / Adverse events: rash maculopapular (drug related, led to withdrawal): part 2, tablet 200 mg
Summary of the method: as §2

[10] = Part 2: food effect on plasma pharmacokinetics of the tablet formulation; type: in vivo, healthy participants; conditions: for AUC(0-t) / AUC(0-inf) / Cmax: human, plasma, oral, 200 mg, geometric LS mean, part 2, analysis of variance; for AUC(0-t): AUC0-t; for AUC(0-inf): AUC0-∞
Summary of the method: as §1

[11] = tablet 200 mg, high fat, n = 21
[12] = tablet 200 mg, moderate fat, n = 20
[13] = tablet 200 mg, high fat vs fasted, part 2
[14] = tablet 200 mg, moderate fat vs fasted, part 2

C=C(C)[C@@H]1CC[C@]2(NCCN3CCS(=O)(=O)CC3)CC[C@]3(C)[C@H](CC[C@@H]4[C@@]5(C)CC=C(C6=CC[C@@](CF)(C(=O)O)CC6)C(C)(C)[C@@H]5CC[C@]43C)[C@@H]12 [GSK3640254]
effect on the pharmacokinetics of combined oral contraceptives [1]: no meaningful effect | effect on the pharmacokinetics of dolutegravir [1]: no meaningful effect | effect on the pharmacokinetics of tenofovir alafenamide [1]: no meaningful effect | estimated half-life ([2]; 200-mg dose, healthy participants): approximately 22.6 hours | tolerability ([2]; phase I studies in healthy participants, headache most common AE): generally well tolerated | inhibition across various HIV-1 subtypes [3]: broad‐spectrum potent inhibition | AUC(0-t) ([4]; capsule): 33.7 µg·h/mL | AUC(0-t) ([4]; tablet): 33.8 µg·h/mL | AUC(0-inf) ([4]; capsule): 36.9 µg·h/mL | AUC(0-inf) ([4]; tablet): 36.9 µg·h/mL | Cmax ([4]; capsule): 1.2 µg/mL | Cmax ([4]; tablet): 1.31 µg/mL | AUC0-t, geometric LS mean ratio ([4]; tablet vs capsule, part 1): 1.00 | AUC0-∞, geometric LS mean ratio ([4]; tablet vs capsule, part 1): 0.998 | Cmax, geometric LS mean ratio ([4]; tablet vs capsule, part 1): 1.09 | Adverse events: abdominal distention (drug related) ([5]; part 1, capsule 200 mg): 0 n (%) | Adverse events: anxiety ([5]; part 1, capsule 200 mg): 0 n (%) | Adverse events: diarrhea (drug related) ([5]; part 1, capsule 200 mg): 0 n (%) | Adverse events: dysmenorrhea ([5]; part 1, capsule 200 mg): 0 n (%) | Adverse events: eye irritation ([5]; part 1, capsule 200 mg): 0 n (%) | Adverse events: rash maculopapular (drug related, led to withdrawal) ([5]; part 1, capsule 200 mg): 0 n (%) | Adverse events: abdominal distention (drug related) ([5]; part 1, tablet 200 mg): 0 n (%) | Adverse events: anxiety ([5]; part 1, tablet 200 mg): 0 n (%) | Adverse events: any event ([5]; part 1, tablet 200 mg): 1 (6) n (%) | Adverse events: diarrhea (drug related) ([5]; part 1, tablet 200 mg): 0 n (%) | Adverse events: dysmenorrhea ([5]; part 1, tablet 200 mg): 0 n (%) | Adverse events: eye irritation ([5]; part 1, tablet 200 mg): 1 (6%) n (%) and 1 (6) n (%) | Adverse events: rash maculopapular (drug related, led to withdrawal) ([5]; part 1, tablet 200 mg): 0 n (%) | reduction in plasma HIV-1 RNA [6]: approximately 2 log10 | inhibition of uridine diphosphate glucuronosyltransferase 1A1 [7]: inhibitor | inhibition of organic anion-transporting polypeptide 1B3 [8]: inhibitor | Adverse events: abdominal distention (drug related) ([9]; fasted, N = 19): 0 n (%) | Adverse events: anxiety ([9]; fasted, N = 19): 0 n (%) | Adverse events: any event ([9]; fasted, N = 19): 0 n (%) | Adverse events: diarrhea (drug related) ([9]; fasted, N = 19): 0 n (%) | Adverse events: dysmenorrhea ([9]; fasted, N = 19): 0 n (%) | Adverse events: eye irritation ([9]; fasted, N = 19): 0 n (%) | Adverse events: rash maculopapular (drug related, led to withdrawal) ([9]; fasted, N = 19): 0 n (%) | Adverse events: abdominal distention (drug related) ([9]; high fat, N = 21): 1 (5) n (%) | Adverse events: anxiety ([9]; high fat, N = 21): 1 (5) n (%) | Adverse events: any event ([9]; high fat, N = 21): 5 (24%) n (%) and 5 (24) n (%) | Adverse events: diarrhea (drug related) ([9]; high fat, N = 21): 2 n (%) and 2 (10) n (%) | Adverse events: dysmenorrhea ([9]; high fat, N = 21): 1 (5) n (%) | Adverse events: eye irritation ([9]; high fat, N = 21): 0 n (%) | Adverse events: rash maculopapular (drug related, led to withdrawal) ([9]; high fat, N = 21): 1 (5) n (%) | Adverse events: abdominal distention (drug related) ([9]; moderate fat, N = 20): 0 n (%) | Adverse events: anxiety ([9]; moderate fat, N = 20): 0 n (%) | Adverse events: any event ([9]; moderate fat, N = 20): 0 n (%) | Adverse events: diarrhea (drug related) ([9]; moderate fat, N = 20): 0 n (%) | Adverse events: dysmenorrhea ([9]; moderate fat, N = 20): 0 n (%) | Adverse events: eye irritation ([9]; moderate fat, N = 20): 0 n (%) | Adverse events: rash maculopapular (drug related, led to withdrawal) ([9]; moderate fat, N = 20): 0 n (%) | participants reporting AEs considered related to the study treatment ([9]; part 2, tablets 200 mg, high-fat conditions): 10% | highest incidence of adverse events ([9]; tablet 200 mg, high-fat conditions): 24% | AUC(0-t) ([10]; tablet 200 mg, fasted, n = 13): 12.2 µg·h/mL | AUC(0-t) [10, 11]: 34.1 µg·h/mL | AUC(0-t) [10, 12]: 38.5 µg·h/mL | AUC(0-inf) ([10]; tablet 200 mg, fasted, n = 10): 14.2 µg·h/mL | AUC(0-inf) [10, 11]: 36.9 µg·h/mL | AUC(0-inf) [10, 12]: 41.6 µg·h/mL | Cmax ([10]; tablet 200 mg, fasted, n = 13): 0.351 µg/mL | Cmax [10, 11]: 1.08 µg/mL | Cmax [10, 12]: 1.44 µg/mL | AUC0-t, geometric LS mean ratio compared with fasted conditions [10, 13]: 2.79 | AUC0-∞, geometric LS mean ratio compared with fasted conditions [10, 13]: 2.59 | Cmax, geometric LS mean ratio compared with fasted conditions [10, 13]: 3.08 | mean Cmax, fold higher than under fasted conditions ([10]; tablet 200 mg, high-fat conditions, part 2): ~3 fold | AUC0-t, geometric LS mean ratio compared with fasted conditions [10, 14]: 3.15 | AUC0-∞, geometric LS mean ratio compared with fasted conditions [10, 14]: 2.93 | Cmax, geometric LS mean ratio compared with fasted conditions [10, 14]: 4.10 | mean estimate for CL/F, lower than under fasted conditions ([10]; tablet 200 mg, moderate- or high-fat conditions, part 2): > 60% | mean Cmax, fold higher than under fasted conditions ([10]; tablet 200 mg, moderate-fat conditions, part 2): ≈ 4 fold | t1/2, arithmetic mean (SD) ([10]; tablet, single dose 200 mg, fasted conditions, part 2, n = 10): 25.9 (3.33) hour | t1/2, arithmetic mean (SD) ([10]; tablet, single dose 200 mg, high-fat conditions, part 2, N = 21): 25.1 (4.18) hour | t1/2, geometric mean (%CVb) ([10]; tablet, single dose 200 mg, moderate-fat conditions, part 2, N = 20): 24.9 (18.0) hour
